Experimental data taken from ChEMBL document CHEMBL3351896, “Small Molecule that Reverses Dexamethasone Resistance in T-cell Acute Lymphoblastic Leukemia (T-ALL)” (ACS Med Chem Lett, 2014).
Calls of active or inactive are those of the source. The calls are words filed in the database; no cut-off is given here.

Key:
[1] = tested on: CUTLL1; experiment: Effect on BTG1 gene expression in human CUTLL1 cells in presence of 1 uM dexamethasone at 30 uM after 24 hrs by microarray method; format: functional, cell-based
Procedure, shortened: (§1)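 CUTLL1 T-ALL cells exposed 24 h to vehicle (DMSO), dexamethasone alone (1 μM), test agent alone (30 μM), or dexamethasone (1 μM) plus test agent (30 μM), in triplicate. Expression profiled by microarray. Leading-edge genes from GSEA were compared between the dexamethasone-plus-agent and dexamethasone-alone groups, using glucocorticoid-regulated gene sets from ALL patients on glucocorticoid therapy.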

[2] = tested on: CUTLL1; experiment: Effect on TK1 gene expression in human CUTLL1 cells in presence of 1 uM dexamethasone at 30 uM after 24 hrs by microarray method; format: functional, cell-based
Procedure, shortened: (§2)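 Human CUTLL1 T-ALL cells exposed for 24 h to vehicle (DMSO), dexamethasone alone (1 μM), test compound alone (30 μM), or dexamethasone 1 μM plus compound 30 μM, each in triplicate. Expression profiled by microarray. Glucocorticoid-regulated gene sets from ALL patients on glucocorticoid therapy scored by GSEA. Leading-edge genes compared between the combination and dexamethasone alone.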

[3] = tested on: CUTLL1; experiment: Effect on PAICS gene expression in human CUTLL1 cells in absence of 1 uM dexamethasone at 30 uM after 24 hrs by microarray method; format: functional, cell-based; procedure, shortened: as §1
[4] = tested on: CUTLL1; experiment: Effect on LILRB3 gene expression in human CUTLL1 cells in presence of 1 uM dexamethasone at 30 uM after 24 hrs by microarray method; format: functional, cell-based; procedure, shortened: as §1
[5] = tested on: CUTLL1; experiment: Effect on BRCA1 gene expression in human CUTLL1 cells in presence of 1 uM dexamethasone at 30 uM after 24 hrs by microarray method; format: functional, cell-based; procedure, shortened: as §1
[6] = tested on: CUTLL1; experiment: Effect on POLE2 gene expression in human CUTLL1 cells in absence of 1 uM dexamethasone at 30 uM after 24 hrs by microarray method; format: functional, cell-based; procedure, shortened: as §2
[7] = tested on: CUTLL1; experiment: Effect on TWISTNB gene expression in human CUTLL1 cells in absence of 1 uM dexamethasone at 30 uM after 24 hrs by microarray method; format: functional, cell-based; procedure, shortened: as §2
[8] = tested on: CUTLL1; experiment: Effect on RANBP1 gene expression in human CUTLL1 cells in presence of 1 uM dexamethasone at 30 uM after 24 hrs by microarray method; format: functional, cell-based; procedure, shortened: as §2
[9] = tested on: CUTLL1; experiment: Effect on GINS2 gene expression in human CUTLL1 cells in presence of 1 uM dexamethasone at 30 uM after 24 hrs by microarray method; format: functional, cell-based; procedure, shortened: as §1
[10] = tested on: CUTLL1; experiment: Effect on ALYREF gene expression in human CUTLL1 cells in absence of 1 uM dexamethasone at 30 uM after 24 hrs by microarray method; format: functional, cell-based; procedure, shortened: as §1
[11] = tested on: CUTLL1; experiment: Effect on USP1 gene expression in human CUTLL1 cells in presence of 1 uM dexamethasone at 30 uM after 24 hrs by microarray method; format: functional, cell-based; procedure, shortened: as §2
[12] = tested on: CUTLL1; experiment: Increase in GR expression in human CUTLL1 cells at 25 to 50 uM in presence of 1 uM dexamethasone after 24 hrs by RT-qPCR method; format: functional, cell-based
Procedure, shortened: (§3)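 CUTLL1 cells exposed to compound (25 or 50 μM) alone, with 1 μM dexamethasone, or with dexamethasone plus 1 μM RU486, for 6 or 24 h. GR measured as protein by Western blot and as transcript by RT-qPCR.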

[13] = tested on: CUTLL1; experiment: Effect on TIPIN gene expression in human CUTLL1 cells in absence of 1 uM dexamethasone at 30 uM after 24 hrs by microarray method; format: functional, cell-based; procedure, shortened: as §2
[14] = tested on: CUTLL1; experiment: Effect on CDC25A gene expression in human CUTLL1 cells in absence of 1 uM dexamethasone at 30 uM after 24 hrs by microarray method; format: functional, cell-based; procedure, shortened: as §1
[15] = tested on: CUTLL1; experiment: Effect on TSC22D3 gene expression in human CUTLL1 cells in presence of 1 uM dexamethasone at 30 uM after 24 hrs by microarray method; format: functional, cell-based; procedure, shortened: as §2
[16] = tested on: CUTLL1; experiment: Effect on SPC25 gene expression in human CUTLL1 cells in absence of 1 uM dexamethasone at 30 uM after 24 hrs by microarray method; format: functional, cell-based; procedure, shortened: as §2
[17] = tested on: CUTLL1; experiment: Increase in GR expression in human CUTLL1 cells at 50 uM after 6 hrs by Western blotting method; format: functional, cell-based; procedure, shortened: as §3
[18] = tested on: CUTLL1; experiment: Growth inhibition of human CUTLL1 cells at 50 uM in presence of etoposide after 48 hrs by alamar blue assay; format: functional, cell-based
[19] = tested on: CUTLL1; experiment: Increase in GR expression in human CUTLL1 cells at < 25 uM after 24 hrs by RT-qPCR method; format: functional, cell-based
[20] = tested on: CUTLL1; experiment: Growth inhibition of human CUTLL1 cells at 50 uM in presence of staurosporine after 48 hrs by alamar blue assay; format: functional, cell-based
[21] = tested on: CUTLL1; experiment: Effect on TSR1 gene expression in human CUTLL1 cells in presence of 1 uM dexamethasone at 30 uM after 24 hrs by microarray method; format: functional, cell-based; procedure, shortened: as §2
[22] = tested on: CUTLL1; experiment: Effect on NHP2 gene expression in human CUTLL1 cells in presence of 1 uM dexamethasone at 30 uM after 24 hrs by microarray method; format: functional, cell-based; procedure, shortened: as §1
[23] = tested on: CUTLL1; experiment: Effect on PFAS gene expression in human CUTLL1 cells in absence of 1 uM dexamethasone at 30 uM after 24 hrs by microarray method; format: functional, cell-based; procedure, shortened: as §2
[24] = target: Gamma-secretase (Homo sapiens) (UniProt Q96BI3+Q9NZ42+Q8WW43+P49768+Q92542+P49810); experiment: Inhibition of gamma secretase in human CUTLL1 cells assessed as effect on NOTCH cleavage level at 25 uM in presence of 1 uM dexamethasone after 24 hrs by Western blotting; format: cell-based
Procedure, shortened: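 Western blot of intracellular NOTCH (ICN) in CUTLL1 cells after 24 h exposure to compound alone or with 1 μM dexamethasone. The γ-secretase inhibitor Compound E (100 nM) plus dexamethasone was the reference treatment.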

[25] = tested on: CUTLL1; experiment: Effect on SMC2 gene expression in human CUTLL1 cells in absence of 1 uM dexamethasone at 30 uM after 24 hrs by microarray method; format: functional, cell-based; procedure, shortened: as §2
[26] = tested on: CUTLL1; experiment: Effect on MCM10 gene expression in human CUTLL1 cells in absence of 1 uM dexamethasone at 30 uM after 24 hrs by microarray method; format: functional, cell-based; procedure, shortened: as §1
[27] = tested on: CUTLL1; experiment: Effect on RUVBL1 gene expression in human CUTLL1 cells in absence of 1 uM dexamethasone at 30 uM after 24 hrs by microarray method; format: functional, cell-based; procedure, shortened: as §2
[28] = tested on: CUTLL1; experiment: Potentiation of dexamethasone-induced cytotoxicity against human CUTLL1 cells with high GR expression levels at 50 uM after 48 hrs by alamar blue assay; format: functional, cell-based
Procedure, shortened: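 Human CUTLL1 T-ALL cells engineered to express high (overexpressed) or low (knockdown) glucocorticoid receptor levels. Exposed to compound alone or with 1 μM dexamethasone. Alamar blue growth inhibition read after 48 h.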

[29] = tested on: CUTLL1; experiment: Effect on POLE3 gene expression in human CUTLL1 cells in presence of 1 uM dexamethasone at 30 uM after 24 hrs by microarray method; format: functional, cell-based; procedure, shortened: as §2
[30] = tested on: CUTLL1; experiment: Effect on CHEK1 gene expression in human CUTLL1 cells in presence of 1 uM dexamethasone at 30 uM after 24 hrs by microarray method; format: functional, cell-based; procedure, shortened: as §1
[31] = tested on: CUTLL1; experiment: Induction of PARP1 cleavage in human CUTLL1 cells at 25 uM after 24 hrs by western blotting method; format: functional, cell-based
Procedure, shortened: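 CUTLL1 cells exposed 24 h to compound (25 μM) alone, with 1 μM dexamethasone, or with dexamethasone plus 1 μM RU486. Apoptosis read as cleaved PARP by Western blot, quantified as fold change.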

Q: Which Activity [1] does the source give for `Nc1ncc(-c2ccncc2)c(C2CC2)n1` here?
A: Active

Q: And the Activity [2]?
A: Active

Q: And the Activity [3]?
A: inactive

Q: What about the Activity [4] of the same compound?
A: Active

Q: And the Activity [5]?
A: Active

Q: And the Activity [6]?
A: inactive

Q: And the Activity [7]?
A: inactive

Q: And the Activity [8]?
A: Active

Q: What about the Activity [9] of the same compound?
A: Active

Q: And the Activity [10]?
A: inactive

Q: What about the Activity [11] of the same compound?
A: Active

Q: What about the Activity [12] of the same compound?
A: Active

Q: And the Activity [13]?
A: inactive

Q: And the Activity [14]?
A: inactive

Q: And the Activity [15]?
A: Active

Q: What about the Activity [16] of the same compound?
A: inactive

Q: What about the Activity [17] of the same compound?
A: Active

Q: What about the “growth inhibition (GI)” value [18] of the same compound?
A: inactive

Q: What about the Activity [19] of the same compound?
A: inactive

Q: And the “growth inhibition (GI)” value [20]?
A: inactive

Q: What about the Activity [21] of the same compound?
A: Active

Q: And the Activity [22]?
A: Active

Q: What about the Activity [23] of the same compound?
A: inactive

Q: And the inhibition [24]?
A: inactive

Q: And the Activity [25]?
A: inactive

Q: And the Activity [26]?
A: inactive

Q: What about the Activity [27] of the same compound?
A: inactive

Q: And the Activity [28]?
A: Active

Q: What about the Activity [29] of the same compound?
A: Active

Q: What about the Activity [30] of the same compound?
A: Active

Q: What about the Activity [31] of the same compound?
A: inactive
